Compound activity from PubChem.
Runt-SMMHC FRET = blocks binding of human RUNX1 Runt domain to CBFb-SMMHC | Cerulean-Runt/Venus-CBFb-SMMHC FRET ratio 530/480, 1 h | inhibition, % at 20 µM | 0.74% of 220,000 active;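 active = mean inhibition across duplicate retests at 20 µM reaching about 50%, limit read from the data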;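 note: 0% = DMSO wells and 100% = wells with excess untagged CBFb-SMMHC; inhibitors lower the FRET ratio by blocking Runt binding to CBFb-SMMHC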
Hck Nef HTS = inhibitors of human Hck kinase activated by Nef; P08631; Recombinant Hck-YEEI plus Nef, Z-Lyte FRET kinase assay; inhibition, % at 20 µM; 0.68% of 220,000 active;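 active = Hck-Nef kinase inhibition above about 50%, limit read from the data; inactive = inhibition below that limit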;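 note: 0% = DMSO with Hck plus Nef and 100% = Hck alone without Nef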
Target sequence (P08631 whole entry, looked up): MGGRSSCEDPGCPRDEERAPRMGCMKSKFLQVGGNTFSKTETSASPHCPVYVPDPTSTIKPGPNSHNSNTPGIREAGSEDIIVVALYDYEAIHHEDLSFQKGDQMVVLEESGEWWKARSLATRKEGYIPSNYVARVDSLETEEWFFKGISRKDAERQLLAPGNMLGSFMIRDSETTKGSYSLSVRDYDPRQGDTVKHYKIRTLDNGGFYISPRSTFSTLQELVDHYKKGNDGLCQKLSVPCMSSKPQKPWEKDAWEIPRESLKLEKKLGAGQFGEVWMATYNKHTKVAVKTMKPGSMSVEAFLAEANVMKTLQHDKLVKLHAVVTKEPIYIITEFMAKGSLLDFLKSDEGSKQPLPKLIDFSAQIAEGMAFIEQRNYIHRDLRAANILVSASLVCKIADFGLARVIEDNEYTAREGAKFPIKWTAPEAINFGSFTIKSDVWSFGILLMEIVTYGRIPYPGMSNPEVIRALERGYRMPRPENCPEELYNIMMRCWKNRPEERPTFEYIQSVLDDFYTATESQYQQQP
CaV13 FRET inh = Disruptors of the CACNA1D IQ motif to Ca2+-dependent inactivation inhibitor domain association, primary screening, Förster resonance energy transfer in intact living …. HEK cells, CFP/YFP FRET ICDI-IQ, plate reader, 10 min; percent FRET-ratio fall versus neutral wells. inhibition, % at 12.3 µM. 0.098% of 340,000 active. AID 743397;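 active = mean replicate inhibition of at least 30% and at least 1% of replicates passing that level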;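 note: 0% = median of the neutral control wells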
RanGTP-Impb inh = disruptors of Ran-importin-beta complex formation – biochemical, FRET, CFP-Ran, YFP-importin-beta, homogeneous, primary screen; 1.1% of 300,000 active; cell-free CFP-Ran/YFP-importin-beta FRET ratio; inhibition, % (no concentration beside the values);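 active = more than half of the replicate wells show a fall in the fluorescence ratio signal beyond about 16%, limit read from the data, passing the limit was not always enough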;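 note: 0% = DMSO wells and 100% = Ran loaded with GDP instead of GTP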
Runt-CBFb FRET = Runt domain-CBFb interaction inhibition; 0.46% of 220,000 active; Cerulean-Runt/Venus-CBFb FRET ratio 530/480, 1 h; inhibition, % at 20 µM;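 active = inhibition over about 50% at 20 µM in the single-dose screen, limit read from the data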;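 note: 0% = DMSO wells and 100% = excess unlabeled CBFb competitor control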
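Measured by: fluorescence energy transfer, 422 nm excitation, 530/480 nm emission; Assay system: Cerulean-Runt domain; Medium: Tris pH 7.5 buffer with BSA; Measure: loss of energy transfer signal; Controls: 5 µM unlabeled CBFb as full-inhibition high control; Incubation: protein complex preformed 1 h, compound exposure 1 h, room temperature, dark.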
Active calls of the source: *; ? = inconclusive; . = no result shown; + = active, no number. This is a sample that favours compounds with a hit; in the whole collection about 1.5% have one here.

SMILES	Runt-SMMHC FRET	Hck Nef HTS	CaV13 FRET inh	RanGTP-Impb inh	Runt-CBFb FRET
Cc1cc(C)n(CCC(=O)N/N=C/c2c(O)ccc3ccccc23)n1	45	10	-3	36*	29
COc1ccc2cc(C(=O)NCc3ccco3)c(=Nc3ccc(C(=O)O)cc3)oc2c1	0	-2	-5	2	0
Oc1c(Cl)cc(Cl)cc1/C=N/NC(=S)NC1CC2C=CC1C2 (centres undefined)	90*	-88	-5	9	12
COc1ccccc1[C@@H]1C(c2cccc(Cl)c2)=NN(c2ccccc2)[C@H]1C(=O)N1CCOC1=O	73*	8	.	27*	32
Cc1ccc(S(=O)(=O)N2CCCCC2)cc1NS(=O)(=O)c1ccc(Cl)c(C(=O)O)c1	.	.	-4	.	.
CCOC(=O)C1CC(C)=C(C)CC1C(=O)O (centres undefined)	-4	14	-4	0	-1
COc1ccc(CCNC(=O)c2ccc3c(=O)n4c(nc3c2)CCC4)cc1OC	.	.	-5	.	.
O=C(O)c1ccccc1C(=O)N(c1ccccc1)c1ccccc1	.	.	-6	31*	.
CCCCn1c(=O)nc2n(-c3ccc(C)cc3)c3ccccc3cc-2c1=O	82*	4	-5	60*	54*
COc1ccc(CCNC(=O)CCC(=O)N2CCOc3ccc(Cl)cc32)cc1OC	.	.	-5	-3	.
CC1Cc2ccccc2N1C(=O)c1cc2c(=O)n3ccccc3nc2n1C (centres undefined)	4	12	-5	0	0
Cc1cccn2c(=O)c3cc(S(=O)(=O)c4ccccc4)c(=N)n(Cc4ccc(F)cc4)c3nc12	.	.	-3	-2	.
Cc1ccc(C)c(S(=O)(=O)NCC(=O)OCC(=O)Nc2sccc2C(N)=O)c1	.	.	-7	.	.
C[C@H](NC(=O)c1ccco1)C(=O)Nc1cc(S(=O)(=O)N2CCCC2)ccc1OCC(F)(F)F	.	.	-6	.	.
Cc1ccc(S(=O)(=O)NC(C(=O)Oc2ccc3c(C(F)(F)F)cc(=O)oc3c2)c2ccccc2)cc1 (centres undefined)	59*	-1	-67	36*	19
CCOC(=O)C1CCN(C(=O)Nc2ccc3nc(-c4ccco4)c(-c4ccco4)nc3c2)CC1	-219	28	.	75*	-44
Cc1c(Cl)sn(-c2ccc(Cl)cc2)c1=O	53*	-107	-6	.	29
O=[N+]([O-])c1ccc(S(=O)(=O)NCC2COc3ccccc3O2)cc1 (centres undefined)	.	.	-7	187*	.
Cn1c(=O)n(C)c2cc(/C=C(/C#N)C(=O)NCc3ccco3)ccc21	2	23	-2	0	0
CC(=O)c1cccc(Nc2cc(C)nc3ccccc23)c1	0	29	1	1	2
CCOC(=O)c1cn(Cc2cccc(Cl)c2)c2cc(C)nn2c1=O	1	2	-15	1	2
CC(C)n1c(=NC(=O)c2ccco2)c(C#N)cc2c(=O)n3ccccc3cc21	83*	25	.	107*	5
O=c1c2ccccc2oc2cc(NCCCn3ccnc3)ccc12	.	.	-3	58*	.
Cc1cccc(C(=O)N/N=C/c2coc3ccccc3c2=O)c1	.	.	-12	0	.
OC(c1cccc(Cl)c1)c1nc(-c2cccc3cccnc23)cs1 (centres undefined)	.	.	-6	.	.
SMILES	Runt-SMMHC FRET	Hck Nef HTS	CaV13 FRET inh	RanGTP-Impb inh	Runt-CBFb FRET
COCOc1ccc(/C=C2/Oc3cc(OCOC)cc(OCOC)c3C2=O)c(OCOC)c1	.	.	.	104*	.
O=C(Nc1ccc(Br)cc1Br)C1CC(=O)N(Cc2ccccc2)C1 (centres undefined)	.	.	-2	-2	.
Clc1ccc(-c2nnc3sc(-c4ccc(Br)o4)nn23)cc1	5	4	-3	.	2
CCC12CCCN3CCc4c(n(c5ccccc45)C(O)(C(=O)OC)C1)C32 (centres undefined)	0	3	.	114*	22
N=c1c(C(=O)NC2CCCCC2)cc2c(=O)n3ccccc3nc2n1Cc1cccnc1	.	.	13	+	.
N#Cc1sc2nc(-c3ccccc3)cc(-c3ccco3)c2c1N	-16	3	-9	-65	20
CCCN1CCC2(CC1)C(C#N)=C(N)Oc1c2sc2nc(C)cc(C)c12	12	3	-3	26*	6
Cc1ccccc1-n1c(SCC(=O)N2CCOCC2)nc(O)c(Cc2ccccc2)c1=O	.	.	-3	4	.
COc1ccc(CCN=C(N)NS(=O)(=O)c2cc(F)ccc2OC)cc1	.	.	.	-2	.
Cc1cc(Oc2nc3ccccn3c(=O)c2/C=C(\C#N)C(=O)NC2CCS(=O)(=O)C2)ccc1Cl (centres undefined)	.	.	-5	59*	.
CC1(C)CC(=O)C=C(Nc2ccc(F)cc2)C1	-5	0	-8	27*	1
Fc1cc(F)cc(Nc2nc(Cl)nc(NC3CCCC3)n2)c1	.	.	-8	.	.
O=S(=O)(Nc1nccs1)c1ccc(NS(=O)(=O)c2c(F)cc(F)c(Cl)c2F)cc1	.	.	-5	.	.
Cc1ccccc1C(=O)N(C)c1ccccc1C(=O)NCc1ccccc1	.	.	-3	-2	.
Cc1c(OC(C)C(=O)NCC2CCC(C(=O)O)CC2)ccc2c(-c3ccccc3)cc(=O)oc12 (centres undefined)	.	.	.	-2	.
CCOC(=O)c1cc2c(=O)n3ccccc3nc2n(CCCOC)c1=NC(=O)c1ccncc1	92*	34	153*	0	65*
Cc1ccc(CN2CCN(C(=O)CCN3C(=O)c4ccccc4C3=O)CC2)cc1	5	0	.	6	108*
CCOc1ccc2nc(NCCNC(=O)Nc3ccccc3)c(C#N)cc2c1	25	25	-10	86*	8
Cc1c(C(=O)NCc2ccc(Cl)c(Cl)c2)sc(=O)n1Cc1cccc(F)c1	.	.	39*	.	.
O=C(Cn1ccc([N+](=O)[O-])n1)NCc1ccccc1	.	.	-2	?	.
CCOC(=O)Cc1csc(/N=C/c2c(O)n(-c3ccc(C)c(C)c3)c(=O)c3ccccc23)n1	62*	6	-24	-2	-82
COc1cc(C(=O)NCC(=O)NCCN2C(=O)S/C(=C\c3ccccc3Cl)C2=O)cc(OC)c1OC	.	.	-1	-1	.
N=c1c(C(=O)NCCc2ccccc2)cc2c(=O)n3ccccc3nc2n1Cc1ccco1	.	.	-4	74*	.
COC1OC(COC(=O)c2ccccc2)C(OC(=O)c2ccccc2)C1OC(=O)c1ccccc1 (centres undefined)	.	.	-16	-1	.
CCN(CC)CCCNc1nc2cc(OC)c(OC)cc2c2nc(-c3ccccc3)nn12	1	-3	-5	50*	1
O=C(Nc1nc(-c2cccnc2)cs1)c1ccccc1[N+](=O)[O-]	-1	27	-2	18*	2
COc1ccc2nc3sc(C(=O)NCc4cccs4)c(N)c3cc2c1	22	5	-7	-10	12
Cc1ccc2[nH]c3ccccc3c(=O)c2c1	.	.	34*	114*	.
C[C@H]1CN([C@@H](C)CO)S(=O)(=O)c2ccc(-c3ccc(C#N)cc3)cc2O[C@H]1CN(C)C(=O)CN(C)C	.	.	-7	.	.
